Activity calls are given as the source filed them. The calls are words filed in the database; no cut-off is given here.
Assays:
Trypanosoma brucei [1] = experiment: Mean survival dose (1.0 mg/kg) after intraperitoneal administration once a day for 3 days in mouse infected with Trypanosoma brucei (EATRO Lab 110); format: functional
How it was run: (§1)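 Female Swiss-Webster mice (20 g) infected ip with 2.5×10^5 trypanosomes from rat blood; treatment began 24 h later. Drug dissolved in distilled water, given ip once daily for 3 days, three mice per dose. Tail blood smears checked weekly. MSD is the mean survival of mice dying of infection, excluding cures. Cure means survival >30 days beyond the last control death with a clear smear.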

Trypanosoma brucei [2] = experiment: Mean survival dose (10.0 mg/kg) after intraperitoneal administration once a day for 3 days in mouse infected with Trypanosoma brucei (EATRO Lab 110); format: functional; how it was run: as §1
Mus musculus [3] = experiment: Ratio of number of cured to that of total after intraperitoneal administration (10.0 mg/kg) once a day for 3 days in mouse infected with Trypanosoma brucei (EATRO Lab 110); (1/3 of animals were cured); format: functional, organism-based
Trypanosoma brucei [4] = experiment: Mean survival dose (2.5 mg/kg) after intraperitoneal administration once a day for 3 days in mouse infected with Trypanosoma brucei (EATRO Lab 110); format: functional; how it was run: as §1
Mus musculus [5] = experiment: Ratio of number of cured to that of total after intraperitoneal administration (25 mg/kg) once a day for 3 days in mouse infected with Trypanosoma brucei (EATRO Lab 110);(3/3 of animals were cured); format: functional, organism-based
Mus musculus [6] = experiment: Ratio of number of cured to that of total after intraperitoneal administration (5.0 mg/kg) once a day for 3 days in mouse infected with Trypanosoma brucei (EATRO Lab 110); (0/3 of animals were cured); format: functional, organism-based
Nucleic Acid = experiment: DNA binding affinity using poly(dA-dT).; format: nucleic-acid assay
How it was run: (§2)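 Thermal denaturation of calf thymus DNA or poly(dA-dT) at a 1:5 compound to base pair ratio. Binding affinity is reported as ΔTm, the shift in the midpoint (Tm) of the melting curve.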

Calf thymus DNA = experiment: DNA binding affinity using calf thymus DNA.; format: nucleic-acid assay; settings: Bos taurus; how it was run: as §2
Mus musculus [7] = experiment: Ratio of number of cured to that of total after intraperitoneal administration (1.0 mg/kg) once a day for 3 days in mouse infected with Trypanosoma brucei (EATRO Lab 110); (0/3 of animals were cured); format: functional, organism-based
Trypanosoma brucei [8] = experiment: In vitro inhibitory concentration against mouse infected with Trypanosoma brucei rhodesiense (kETRI 243As-10-3); format: functional, organism-based
[9] = tested on: Trypanosoma brucei rhodesiense; experiment: In vitro inhibitory concentration against mouse infected with Trypanosoma brucei rhodesiense (KETRI 269)
Trypanosoma brucei [10] = experiment: In vitro inhibitory concentration against mice infected with Trypanosoma brucei pentamidine-sensitive strain (EATRO Lab 110).; format: functional, organism-based
Trypanosoma brucei [11] = experiment: In vitro inhibitory concentration against mice infected with Trypanosoma brucei rhodesiense (KETRI 243).; format: functional, organism-based
Mus musculus [12] = experiment: Ratio of number of cured to that of total after intraperitoneal administration (2.5 mg/kg) once a day for 3 days in mouse infected with Trypanosoma brucei (EATRO Lab 110); (0/3 of animals were cured); format: functional, organism-based
Trypanosoma brucei [13] = experiment: Mean survival dose (5.0 mg/kg) after intraperitoneal administration once a day for 3 days in mouse infected with Trypanosoma brucei (EATRO Lab 110); format: functional; how it was run: as §1
Mus musculus [14] = experiment: Ratio of number of cured to that of total after intraperitoneal administration (25 mg/kg) once a day for 3 days in mouse infected with Trypanosoma brucei (EATRO Lab 110); (3/3 of animals were cured); format: functional, organism-based
Mus musculus [15] = experiment: Ratio of number of cured to that of total after intraperitoneal administration (5.0 mg/kg) once a day for 3 days in mouse infected with Trypanosoma brucei (EATRO Lab 110); (2/3 of animals were cured); format: functional, organism-based
Mus musculus [16] = experiment: Ratio of number of cured to that of total after intraperitoneal administration (1.0 mg/kg) once a day for 3 days in mouse infected with Trypanosoma brucei (EATRO Lab 110);(0/3 of animals were cured); format: functional, organism-based
Mus musculus [17] = experiment: Ratio of number of cured to that of total after intraperitoneal administration (10.0 mg/kg) once a day for 3 days in mouse infected with Trypanosoma brucei (EATRO Lab 110); (3/3 of animals were cured); format: functional, organism-based
Mus musculus [18] = experiment: Ratio of number of cured to that of total after intraperitoneal administration (2.5 mg/kg) once a day for 3 days in mouse infected with Trypanosoma brucei (EATRO Lab 110); (1/3 of animals were cured); format: functional, organism-based
Mus musculus [19] = experiment: Ratio of number of cured to that of total after intraperitoneal administration (5.0 mg/kg) once a day for 3 days in mouse infected with Trypanosoma brucei (EATRO Lab 110); (3/3 of animals were cured); format: functional, organism-based
Mus musculus [20] = experiment: Ratio of number of cured to that of total after intraperitoneal administration (2.5 mg/kg) once a day for 3 days in mouse infected with Trypanosoma brucei (EATRO Lab 110); (3/3 of animals were cured); format: functional, organism-based
Trypanosoma brucei [21] = experiment: Mean survival dose (25.0 mg/kg) after intraperitoneal administration once a day for 3 days in mouse infected with Trypanosoma brucei (EATRO Lab 110); Compound was toxic.; format: functional; how it was run: as §1
Mus musculus [22] = experiment: Ratio of number of cured to that of total after intraperitoneal administration (25 mg/kg) once a day for 3 days in mouse infected with Trypanosoma brucei (EATRO Lab 110); (0/3 of animals were cured); format: functional, organism-based

With `c1cc(N2CCCN(c3ccc(C4=NCCN4)cc3)CC2)ccc1C1=NCCN1` the MSD (Trypanosoma brucei [1]) was 4.7 days, the MSD (Trypanosoma brucei [2]) was 14 days and the Ratio (Mus musculus [3]) was “Partially active”. The MSD (Trypanosoma brucei [4]) was 4.3 days, the Ratio (Mus musculus [5]) was “Active” and the Ratio (Mus musculus [6]) was “inactive”. The DNA binding (Nucleic Acid) was 24 °C, the DNA binding (Calf thymus DNA) was 15 °C and the Ratio (Mus musculus [7]) was “inactive”. The IC50 (Trypanosoma brucei [8]) was 23 nM, the IC50 [9] was 155 nM and the IC50 (Trypanosoma brucei [10]) was 27.5 nM. The IC50 (Trypanosoma brucei [11]) was 52 nM, the Ratio (Mus musculus [12]) was “inactive” and the MSD (Trypanosoma brucei [13]) was 7.7 days.
In the case of `C(=C1\CCCN(c2ccc(C3=NCCN3)cc2)C1)/c1ccc(C2=NCCN2)cc1`, the DNA binding (Nucleic Acid) is reported as 15.5 °C, the DNA binding (Calf thymus DNA) is reported as 12 °C and the IC50 (Trypanosoma brucei [8]) is reported as 84 nM. The IC50 [9] was 88 nM, the IC50 (Trypanosoma brucei [10]) was 71 nM and the IC50 (Trypanosoma brucei [11]) was 84 nM.
In the case of `N=C(N)c1ccc(OC[C@@H]2C[C@H]2COc2ccc(C(=N)N)cc2)cc1`, the DNA binding (Nucleic Acid) is reported as 20.3 °C, the DNA binding (Calf thymus DNA) is reported as 11.1 °C and the IC50 (Trypanosoma brucei [8]) is reported as 0.17 nM. For the same molecule, the IC50 [9] was 15.5 nM, the IC50 (Trypanosoma brucei [10]) was 9.4 nM and the IC50 (Trypanosoma brucei [11]) was 45 nM.
With `CCCCNC(=N)c1ccc(N2CCCN(c3ccc(C(=N)NCCCC)cc3)CC2)cc1` the DNA binding (Nucleic Acid) was 13.3 °C, the DNA binding (Calf thymus DNA) was 11.8 °C and the IC50 (Trypanosoma brucei [8]) was 78 nM. It also gave an IC50 (Trypanosoma brucei [10]) of 180 nM and an IC50 (Trypanosoma brucei [11]) of 79 nM.
Work on `CC(C)(C)/N=C(\N)c1ccc(N2CCCN(c3ccc(/C(N)=N/C(C)(C)C)cc3)CC2)cc1` yielded a DNA binding (Nucleic Acid) of 7.4 °C, a DNA binding (Calf thymus DNA) of 4.1 °C and an IC50 (Trypanosoma brucei [8]) of over 1000 nM. The IC50 (Trypanosoma brucei [10]) was over 1000 nM and the IC50 (Trypanosoma brucei [11]) was over 1000 nM.
With `N=C(N)c1ccc(OCCCCCOc2ccc(C(=N)N)cc2)cc1` [PENTAMIDINE] the DNA binding (Nucleic Acid) was 20.6 °C, the DNA binding (Calf thymus DNA) was 11.1 °C and the IC50 (Trypanosoma brucei [8]) was 5 nM. The IC50 [9] was 3.2 nM, the IC50 (Trypanosoma brucei [10]) was 0.8 nM and the IC50 (Trypanosoma brucei [11]) was 3.1 nM.
Molecule `c1cc(C2=NCCN2)ccc1CC1CCN(c2ccc(C3=NCCN3)cc2)CC1` has a DNA binding (Nucleic Acid) of 33.9 °C, a DNA binding (Calf thymus DNA) of 21 °C and an IC50 (Trypanosoma brucei [8]) of 88 nM. The IC50 [9] was 155 nM, the IC50 (Trypanosoma brucei [10]) was 169 nM and the IC50 (Trypanosoma brucei [11]) was 185 nM.
`c1cc(C2=NCCN2)ccc1CC1CCCN(c2ccc(C3=NCCN3)cc2)C1` (stereo not given) showed a DNA binding (Nucleic Acid) of 14.1 °C, a DNA binding (Calf thymus DNA) of 9.9 °C and an IC50 (Trypanosoma brucei [8]) of 79 nM. For the same molecule, the IC50 [9] was 15 nM, the IC50 (Trypanosoma brucei [10]) was 86 nM and the IC50 (Trypanosoma brucei [11]) was 85 nM.
For `N=C(N)c1ccc(N2CCCN(c3ccc(C(=N)N)cc3)CC2)cc1`, the MSD (Trypanosoma brucei [1]) was 8.3 days, the Ratio (Mus musculus [14]) was “Active” and the Ratio (Mus musculus [15]) was “Partially active”. For the same molecule, the MSD (Trypanosoma brucei [4]) was 16.5 days, the Ratio (Mus musculus [16]) was “inactive” and the DNA binding (Nucleic Acid) was 23.1 °C. The DNA binding (Calf thymus DNA) was 15 °C, the Ratio (Mus musculus [17]) was “Active” and the IC50 (Trypanosoma brucei [8]) was 3.3 nM. The IC50 [9] was 7.1 nM, the Ratio (Mus musculus [18]) was “Partially active” and the IC50 (Trypanosoma brucei [10]) was 2.15 nM. For the same molecule, the IC50 (Trypanosoma brucei [11]) was 2.71 nM and the MSD (Trypanosoma brucei [13]) was 12 days.
Molecule `CC(C)/N=C(\N)c1ccc(N2CCCN(c3ccc(/C(N)=N/C(C)C)cc3)CC2)cc1` has a DNA binding (Nucleic Acid) of 20 °C, a DNA binding (Calf thymus DNA) of 13.8 °C and an IC50 (Trypanosoma brucei [8]) of 125 nM. For the same molecule, the IC50 (Trypanosoma brucei [10]) was over 1000 nM and the IC50 (Trypanosoma brucei [11]) was 900 nM.
For `N=C(N)c1ccc(NC(=O)c2cccc(C(=O)Nc3ccc(C(=N)N)cc3)n2)cc1`, the DNA binding (Nucleic Acid) was 15.9 °C, the DNA binding (Calf thymus DNA) was 7.1 °C and the IC50 (Trypanosoma brucei [8]) was over 1000 nM. It also gave an IC50 [9] of over 1000 nM, an IC50 (Trypanosoma brucei [10]) of over 1000 nM and an IC50 (Trypanosoma brucei [11]) of over 1000 nM.
Molecule `N=C(NC1CC1)c1ccc(N2CCCN(c3ccc(C(=N)NC4CC4)cc3)CC2)cc1` has a DNA binding (Nucleic Acid) of 23.6 °C, a DNA binding (Calf thymus DNA) of 15.3 °C and an IC50 (Trypanosoma brucei [8]) of 850 nM. It also gave an IC50 (Trypanosoma brucei [10]) of 870 nM and an IC50 (Trypanosoma brucei [11]) of 810 nM.
`N=C(NCCO)c1ccc(N2CCCN(c3ccc(/C(N)=N/CCO)cc3)CC2)cc1` showed a DNA binding (Nucleic Acid) of 14.7 °C, a DNA binding (Calf thymus DNA) of 11.1 °C and an IC50 (Trypanosoma brucei [8]) of over 1000 nM. For the same molecule, the IC50 (Trypanosoma brucei [10]) was over 1000 nM and the IC50 (Trypanosoma brucei [11]) was over 1000 nM.
With `c1cc(N2CCN(c3ccc(C4=NCCN4)cc3)CC2)ccc1C1=NCCN1` the MSD (Trypanosoma brucei [1]) was 10.3 days, the DNA binding (Nucleic Acid) was 19.4 °C and the DNA binding (Calf thymus DNA) was 15 °C. For the same molecule, the Ratio (Mus musculus [17]) was “Active”, the Ratio (Mus musculus [19]) was “Active” and the Ratio (Mus musculus [20]) was “Active”. The MSD (Trypanosoma brucei [21]) was 19.7 days, the Ratio (Mus musculus [7]) was “inactive” and the IC50 (Trypanosoma brucei [8]) was 100 nM. The IC50 [9] was 13 nM, the IC50 (Trypanosoma brucei [10]) was 18.5 nM and the IC50 (Trypanosoma brucei [11]) was 13.5 nM. The Ratio (Mus musculus [22]) was “inactive”.
`O=C(Nc1ccc(C2=NCCN2)cc1)C1C[C@H]1C(=O)Nc1ccc(C2=NCCN2)cc1` (stereo not given in full) gave a DNA binding (Nucleic Acid) of 9.6 °C, a DNA binding (Calf thymus DNA) of 6 °C and an IC50 (Trypanosoma brucei [8]) of 810 nM. It also gave an IC50 [9] of over 1000 nM, an IC50 (Trypanosoma brucei [10]) of over 1000 nM and an IC50 (Trypanosoma brucei [11]) of 440 nM.
In the case of `C(=C1CCN(Cc2ccc(C3=NCCN3)cc2)CC1)c1ccc(C2=NCCN2)cc1`, the DNA binding (Nucleic Acid) is reported as 19.4 °C, the DNA binding (Calf thymus DNA) is reported as 17 °C and the IC50 (Trypanosoma brucei [8]) is reported as 90 nM. The IC50 [9] was 265 nM, the IC50 (Trypanosoma brucei [10]) was 540 nM and the IC50 (Trypanosoma brucei [11]) was 465 nM.

— ChEMBL document CHEMBL1136717, “Trypanocidal activity of conformationally restricted pentamidine congeners” (J Med Chem, 2003)
